Reference: paper PMC11646436 (International Journal of Nanomedicine, 2024)

Legend:
AsPC-1 cells [1] = assay: Transwell cell invasion assay; assay type: cell-based, Human; conditions: AsPC-1, 1 μM, 48 h
Outline: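 AsPC-1 cells (1×10^4) were placed in serum-free medium in the upper chamber of 8-μm-pore transwells, with complete medium below, and treated with 1 μM test compound for 48 h. Cells on the upper membrane surface were swabbed off. Cells on the lower surface were stained with 0.5% crystal violet and counted per field under bright-field microscopy. Mean ± SD, n = 3.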

Mia PaCa-2 cells = assay: MTT cytotoxicity assay; assay type: cell-based; conditions: Homo sapiens
AsPC-1 cells [2] = assay: Cell cycle analysis by flow cytometry; assay type: cell-based, Human; conditions: AsPC-1, 10 μM, 24 h
Outline: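 AsPC-1 cells were seeded at 5×10^5 per well in 6-well plates and exposed to 10 μM test compound. They were then fixed overnight in cold 70% ethanol, stained with propidium iodide containing RNase A in the dark at room temperature, and analysed by flow cytometry for cell-cycle phase percentages. Mean ± SD, n = 3.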

PANC-1 cells = assay: MTT cytotoxicity assay; assay type: cell-based, Human
BxPC-3 cells = assay: MTT cytotoxicity assay; assay type: cell-based; conditions: Homo sapiens, BXPC-3, 48 h
Outline: (§1)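 Seeding was 2×10^4 per well for AsPC-1 and 1×10^4 for PANC-1, BxPC-3, Mia PaCa-2 and SU.86.86; cells adhered for 24 h at 37°C in 5% CO2. Test compound was given at 0.01, 0.1, 1, 10 and 100 μM for 48 h. MTT (5 mg/mL stock in PBS) was added for 4 h, dissolved in DMSO, and read at 490 nm. Viability was calculated against drug-free cells and cell-free blanks. Mean ± SD, n = 3.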

[3] = test system: AsPC-1-luc orthotopic xenograft; assay: Pharmacodynamics in AsPC-1-luc orthotopic xenograft model; assay type: in vivo, BALB/c nude mice
Outline: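 AsPC-1-luc cells were grown in RPMI-1640 with 10% FBS and 0.5 μg/mL puromycin. Under anaesthesia, 3×10^6 cells in 25 μL were injected into the pancreas of BALB/c nude mice. On day 7, luciferase substrate was given i.p. and mice were IVIS-imaged within 5 min, then grouped by bioluminescence. Dosing was i.v., Q3D × 6: 5% glucose, parent drug 10 mg/kg, or liposomal test compound 5 mg/kg. Mice were imaged on Days 17 and 27, followed by ex vivo organ imaging.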

AsPC-1 cells [4] = assay: Cellular accumulation by LC-MS/MS; assay type: cell-based, Human; conditions: AsPC-1, 10 μM, 48 h; Gem (Gem group), Gem and tcGem (LipotcGem group)
Outline: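 AsPC-1 cells were seeded at 5×10^6 per 10 cm dish overnight and exposed to 10 μM test compound for 12, 24 or 48 h. Cells were washed, counted and sonicated at 4°C in methanol-water (1:1). Parent nucleoside and prodrug were quantified by LC-MS/MS on a C8 UPLC column. The gradient was water/acetonitrile with 0.1% formic acid at 0.2 mL/min.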

AsPC-1 cells [5] = assay: MTT cytotoxicity assay; assay type: cell-based; conditions: Homo sapiens, ASPC1, 48 h, AsPC-1, 48 h incubation, 2×10^4 cells per well
Outline: as §1

[6] = Tissue distribution in AsPC-1 tumor-bearing mice; assay type: in vivo, BALB/c nude mice; conditions: i.v. 38 μmol/kg
Outline: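 BALB/c nude mice carrying subcutaneous AsPC-1 tumours (5×10^6 cells, right flank; 300–500 mm3) received one i.v. bolus at an equimolar 38 μmol/kg (parent drug 10 mg/kg; liposomal prodrug 19 mg/kg). After cardiac perfusion, tumour, heart, liver, spleen, lung, kidney and pancreas were collected at 0.5, 4, 8, 12 and 24 h. Parent nucleoside and prodrug were measured by LC-MS/MS.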

SU.86.86 cells = assay: MTT cytotoxicity assay; assay type: cell-based; conditions: Homo sapiens, SU.86.86, 48 h
Outline: as §1

[7] = test system: AsPC-1 subcutaneous xenograft; assay: Pharmacodynamics in AsPC-1 subcutaneous xenograft model; assay type: in vivo, BALB/c nude mice
Outline: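 Female BALB/c nude mice (18–20 g) received 5×10^6 AsPC-1 cells subcutaneously in the right flank. At ~100 mm3 they were sorted by volume and randomised into three groups. Dosing was i.v., Q3D × 6: 5% glucose vehicle, parent drug 10 mg/kg, or liposomal test compound 5 mg/kg. Tumour volume and body weight were followed throughout. Tumours were weighed on Day 30, one week after the last dose, and organs were taken for H&E. n = 5.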

Q: With `Nc1ccn([C@@H]2O[C@H](CO)[C@@H](O)C2(F)F)c(=O)n1` [Gem, Gemcitabine] as the compound, how does the invading cells (AsPC-1 cells [1]) read?
A: 129 ± 27 cells per field

Q: And the IC50 (Mia PaCa-2 cells; MIA PaCa-2, 48 h)?
A: > 100 µM

Q: What about the IC50 (Mia PaCa-2 cells; MIA PaCa-2, 72 h) of the same compound?
A: 73.5 µM

Q: And the “Percentage of cells (%) S” value (AsPC-1 cells [2])?
A: 35%

Q: And the IC50 (PANC-1 cells; Homo sapiens, PANC-1, 48 h)?
A: > 100 µM

Q: What about the cell viability (PANC-1 cells; PANC-1, lower cell densities and extended exposure time) of the same compound?
A: above 50%

Q: What about the IC50 (BxPC-3 cells) of the same compound?
A: 4.35 µM

Q: And the “metastatic burden (bioluminescent signals, liver and intestine)” value ([3]; Day 27, ex vivo)?
A: moderate

Q: What about the “tumor inhibition rate (TIR)” value ([3]; orthotopic model, i.v. Q3D × 6, Gem 10 mg/kg, LipotcGem 5 mg/kg) of the same compound?
A: 50%

Q: And the intracellular accumulation (AsPC-1 cells [4])?
A: 0.0015 nmol/10^6 cells

Q: What about the IC50 (AsPC-1 cells [5]) of the same compound?
A: > 100 µM

Q: What about the concentration in tumors ([6]; 8 h, Gem (Gem group), Gem and tcGem (LipotcGem group)) of the same compound?
A: 0.004 µmol/g

Q: And the “Gem concentration in tumor tissues and plasma over time” value [6]?
A: undetectable beyond 8 h

Q: What about the IC50 (SU.86.86 cells) of the same compound?
A: > 100 µM

Q: What about the “tumor inhibition rate (TIR), tumor weight” value ([7]; Day 30, i.v. Q3D × 6, Gem 10 mg/kg, LipotcGem 5 mg/kg) of the same compound?
A: 49%

Q: And the “tumor inhibition rate (TIR), tumor volume” value ([7]; i.v. Q3D × 6, Gem 10 mg/kg, LipotcGem 5 mg/kg)?
A: 50%

Q: What about the body weight ([7]; subcutaneous model, throughout treatment) of the same compound?
A: No significant weight loss
